Measured values as given in ChEMBL document CHEMBL3877293, “Synthesis and Antineoplastic Evaluation of Novel Unsymmetrical 1,3,4-Oxadiazoles” (J Med Chem, 2016).

Assays:
[1] = Antiproliferative activity against human HeLa cells after 72 hrs by XTT assay; type: functional, cell-based
Method in brief: (§1)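 Cells plated at 1500–2000 per well by doubling time, treated after 24 h with a concentration series in six triplicate wells, and incubated 72 h without a medium change. XTT reagent was then added for 4 h at 37 °C and absorbance read at 490 nm. IC50 is the concentration halving absorbance versus untreated cells. Experiments run in triplicate.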

[2] = Antiproliferative activity against human MCF7 cells after 72 hrs by XTT assay; type: functional, cell-based; conditions: MCF7, 72 h; method in brief: as §1

SMILES | IC50 [1] | IC50 [2]
COc1ccc2c(c1)-c1[nH]c(C)c(-c3nnc(-c4ccccc4)o3)c1C2 | > 10 µM | > 10 µM
Cn1nc(-c2nnc(-c3ccccc3)o2)c2c1-c1ccccc1C2 | > 10 µM | > 10 µM
Clc1ccc(-c2nnc(-c3c[nH]c4c3Cc3ccccc3-4)o2)cc1 | > 10 µM | > 10 µM
Cc1ccc(Cc2nnc(-c3c[nH]c4c3Cc3ccccc3-4)o2)cc1 | > 10 µM | 4.25 µM
Cc1[nH]c2c(c1-c1nnc(-c3ccccc3)o1)Cc1cc(C3CC3)ccc1-2 | 1.58 µM | 2.31 µM
Clc1ccc(-c2nnc(-c3c[nH]c4c3Cc3ccccc3-4)o2)cc1Cl | > 10 µM | > 10 µM
c1ccc(Cc2nnc(-c3c[nH]c4c3Cc3ccccc3-4)o2)cc1 | > 10 µM | > 10 µM
Cc1[nH]c2c(c1-c1nnc(-c3ccccc3)o1)Cc1cc(Br)ccc1-2 | 0.51 µM | 4.26 µM
Clc1cccc(-c2nnc(-c3c[nH]c4c3Cc3ccccc3-4)o2)c1 | > 10 µM | > 10 µM
COc1cc(-c2nnc(-c3c[nH]c4c3Cc3ccccc3-4)o2)cc(OC)c1OC | > 10 µM | > 10 µM
c1ccc2c(c1)Cc1c(-c3nnc(C4CCCCC4)o3)c[nH]c1-2 | > 10 µM | > 10 µM
CC(C)(C)c1ccc(-c2nnc(-c3c[nH]c4c3Cc3ccccc3-4)o2)cc1 | 3.4 µM | 9.5 µM
c1ccc(-c2nnc(-c3nn(-c4ccccc4)c4c3Cc3ccccc3-4)o2)cc1 | > 10 µM | 7.59 µM
Cc1[nH]c2c(c1-c1nnc(-c3ccccc3)o1)Cc1cc(Cl)ccc1-2 | 4.5 µM | > 10 µM
Clc1ccc(Cc2nnc(-c3c[nH]c4c3Cc3ccccc3-4)o2)cc1 | > 10 µM | > 10 µM
Cc1ccc2c(c1)Cc1c-2[nH]c(C)c1-c1nnc(-c2ccccc2)o1 | 5.3 µM | > 10 µM
